# The array DNA melting data of Ke et al. (doi:10.1101/2024.01.08.574731)
# Columns and labels:
# [1] = folding enthalpy; higher = less favourable; fluorescence melt of hairpins on a sequencing array, two-state fit; conditions: sodium 0.088 M
# Method in brief: (§1)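 On a sequenced MiSeq flow cell, library hairpins with annealed Cy3 and quencher oligos were imaged for Cy3 fluorescence in 2.5 °C steps up to 60 °C, in 50 mM Na-HEPES pH 8.0, 25 mM NaCl. Normalisation used pre-quench Cy3 and control constructs. Bootstrapped two-state fits gave melting temperature and folding enthalpy, combined by inverse variance across four replicates and with fitted temperatures raised by 9.35 °C to match UV melts.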
# [2] = melting temperature; fluorescence melt of hairpins on a sequencing array, two-state fit, raised by 9.35 °C to match UV melts; conditions: sodium 0.088 M
# Method in brief: as §1
Sequence,folding enthalpy [1],Tm [2]
GAACCACGAAAGTGATTC (((.(((....))).))),-23.9 kcal/mol,43.7 °C
GAACCACGAAAGTGCTTC (((.(((....))).))),-17.1 kcal/mol,32.3 °C
GAACCCCCGAAAGGGTTC (((..(((....)))))),-24 kcal/mol,55 °C
GAACCCGAAAGGGAGTTC ((((((....)))..))),-13.7 kcal/mol,40 °C
GAACCCGAAAGGGGATTC ((((((....)))..))),-16.6 kcal/mol,42.9 °C
GAACCCGAAAGGGGTTTC ((((((....)))..))),-11.6 kcal/mol,46.9 °C
GAACCCGGAAACAGGTTC (((((.(....).))))),-25.9 kcal/mol,40 °C
GAACCCGGAAACGGGCTC ((.((((....)))).)),-15.4 kcal/mol,47.3 °C
GAACCGCGAAAGCGATTC (((.(((....))).))),-24.8 kcal/mol,47.8 °C
GAACCGCGAAAGCGTTC (((.(((....)))))),-14.2 kcal/mol,44 °C
GAACCTGGAAACAAGTTC ((((.((....)).)))),-15.9 kcal/mol,26.8 °C
GAACGACGAAAGTCCTTC (((.(((....))).))),-14.3 kcal/mol,31.3 °C
GAACGAGGAAACTCGCTC ((.((((....)))).)),-20.5 kcal/mol,38.9 °C
GAACGCGGAAACGCGCTC ((.((((....)))).)),-15.1 kcal/mol,50.3 °C
GAACGGCGAAAGCCATTC (((.(((....))).))),-16.8 kcal/mol,44.2 °C
GAACTACGAAAGTACTTC (((.(((....))).))),-9.53 kcal/mol,25.9 °C
GAACTAGGAAACCAGTTC (((((.(....).))))),-28.3 kcal/mol,33.9 °C
GAACTAGGAAACTAGTTC (((((((....))))))),-40.2 kcal/mol,53.8 °C
GAACTCCGAAAGGAATTC (((.(((....))).))),-25.9 kcal/mol,37.5 °C

Sequence,folding enthalpy [1],Tm [2]
GAACTCCGAAAGGATTC (((.(((....)))))),-17 kcal/mol,37.1 °C
GAACTCGAAAGAGTTC ((((((....)))))),-39.3 kcal/mol,61.6 °C
GAACTGCGAAAGCAATTC (((.(((....))).))),-21.7 kcal/mol,36.7 °C
GAACTGGAAACAGTTC ((((((....)))))),-32.4 kcal/mol,53.9 °C
GAACTGGGAAACCAGTTC (((((((....))))))),-40.7 kcal/mol,61.7 °C
GAACTTGGAAACAAGTTC (((((((....))))))),-39 kcal/mol,57.4 °C
GAAGACGAAAGTCAATTC ((((((....)))..))),-15.5 kcal/mol,32.9 °C
GAAGACGAAAGTCATTTC ((((((....)))..))),-8.24 kcal/mol,23.9 °C
GAAGACGAAAGTCGCTTC ((((((....)))..))),-22.6 kcal/mol,47.1 °C
GAAGATGAAAATCTTC ((((((....)))))),-28.1 kcal/mol,48.4 °C
GAAGCACGAAAGTGTTC (((.(((....)))))),-13.4 kcal/mol,36.1 °C
GAAGCCCCGAAAGGGTTC (((..(((....)))))),-14.3 kcal/mol,36.9 °C
GAAGCCCGAAAGGGATTC (((.(((....))).))),-42.4 kcal/mol,61.4 °C
GAAGCCCGAAAGGGGTTC (((.(((....))).))),-36.8 kcal/mol,67.7 °C
GAAGCCCGAAAGGGTTC (((.(((....)))))),-16 kcal/mol,47.7 °C
GAAGCCGAAAGGCACTTC ((((((....)))..))),-12 kcal/mol,42.4 °C
GAAGCCGAAAGGCCATTC ((((((....)))..))),-8.97 kcal/mol,28 °C
GAAGCCGAAAGGCCTTC ((((((....))).))),-16.2 kcal/mol,48.8 °C
GAAGCCGAAAGGCCTTTC ((((((....)))..))),-9.88 kcal/mol,35.9 °C
